Assay results as given in ChEMBL document CHEMBL1154788, “Synthesis and antibacterial activity of some novel bis-1,2,4-triazolo[3,4-b]-1,3,4-thiadiazoles and bis-4-thiazolidinone derivatives from terephthalic dihydrazide” (2009).

Legend:
[1] = tested on: Escherichia coli; assay: Antibacterial activity against Escherichia coli ATTC 25922 at 1 mg/ml after 24 hrs by well-diffusion method; assay type: functional; conditions: ATTC 25922, 24 h, read-out: DIZ
How it was run: (§1)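 Agar well diffusion. About 1 cm3 of a 24 h infusion-broth culture (10^6 cfu cm-3) was mixed in plates with 15 cm3 molten nutrient agar held at 45°C. Once the agar set, 6 mm wells were punched and filled with compound solution (1 mg ml-1 in DMSO). Plates were incubated 24 h at 37°C, and the inhibition-zone diameter was measured. Ciprofloxacin and sulphamethoxazole were the standards.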

[2] = tested on: Klebsiella pneumoniae; assay: Antibacterial activity against Klebsiella pneumoniae ATCC 10031 at 1 mg/ml after 24 hrs by well-diffusion method; assay type: functional; conditions: ATCC 10031, 24 h, read-out: DIZ
[3] = tested on: Bacillus cereus; assay: Antibacterial activity against Bacillus cereus ATTC 10702 at 1 mg/ml after 24 hrs by well-diffusion method; assay type: functional; conditions: ATTC 10702, 24 h, read-out: DIZ; how it was run: as §1
[4] = tested on: Salmonella typhimurium; assay: Antibacterial activity against Salmonella Typhimurium ATTC 23564 at 1 mg/ml after 24 hrs by well-diffusion method; assay type: functional, Salmonella enterica subsp. enterica serovar Typhimurium; conditions: Salmonella enterica, ATTC 23564, 24 h; read-out: DIZ

Row | SMILES | zone of inhibition at 1000 µg/mL [1] [mm] | zone of inhibition at 1000 µg/mL [2] [mm] | zone of inhibition at 1000 µg/mL [3] [mm] | zone of inhibition at 1000 µg/mL [4] [mm]
1 | O=C(N/N=C/c1ccccc1)c1ccc(C(=O)N/N=C/c2ccccc2)cc1 | 6 | 5 | 4 | 4
2 | O=C(NN1C(=O)CSC1c1ccccc1)c1ccc(C(=O)NN2C(=O)CSC2c2ccccc2)cc1 (stereo not given) | 8 | 6 | 8 | 7
3 | c1ccc(-c2nnc(-c3ccc(-c4nnc(-c5ccccc5)o4)cc3)o2)cc1 | 8 | 7 | 8 | 7
4 | COc1ccc(/C=N/NC(=O)c2ccc(C(=O)N/N=C/c3ccc(OC)cc3)cc2)cc1 | 6 | 6 | 6 | 4
5 | O=[N+]([O-])c1ccc(-c2nn3c(-c4ccc(-c5nnc6sc(-c7ccc([N+](=O)[O-])cc7)nn56)cc4)nnc3s2)cc1 | 5 | 5 | 5 | 5
6 | O=C(N/N=C/c1ccccc1Br)c1ccc(C(=O)N/N=C/c2ccccc2Br)cc1 | 6 | 5 | 5 | 6
7 | O=C(N/N=C/c1ccccc1Cl)c1ccc(C(=O)N/N=C/c2ccccc2Cl)cc1 | 5 | 6 | 8 | 7
8 | O=C(NN1C(=O)CSC1c1ccccc1Br)c1ccc(C(=O)NN2C(=O)CSC2c2ccccc2Br)cc1 (stereo not given) | 7 | 7 | 7 | 6
9 | Clc1ccc(-c2nnc(-c3ccc(-c4nnc(-c5ccc(Cl)cc5)o4)cc3)o2)cc1 | 8 | 4 | 8 | 6
10 | O=C(N/N=C/c1ccc(O)cc1)c1ccc(C(=O)N/N=C/c2ccc(O)cc2)cc1 | 5 | 5 | 6 | 5
11 | Nn1c(S)nnc1-c1ccc(-c2nnc(S)n2N)cc1 | 7 | 6 | 5 | 6
12 | Clc1ccccc1-c1nn2c(-c3ccc(-c4nnc5sc(-c6ccccc6Cl)nn45)cc3)nnc2s1 | 6 | 6 | 7 | 6
13 | Oc1ccc(-c2nnc(-c3ccc(-c4nnc(-c5ccc(O)cc5)o4)cc3)o2)cc1 | 6 | 6 | 5 | 4
14 | COc1ccc(-c2nnc(-c3ccc(-c4nnc(-c5ccc(OC)cc5)o4)cc3)o2)cc1 | 7 | 5 | 6 | 4
15 | O=C(NN1C(=O)CSC1c1ccccc1Cl)c1ccc(C(=O)NN2C(=O)CSC2c2ccccc2Cl)cc1 (stereo not given) | 7 | 6 | 6 | 6
16 | Nc1ccc(-c2nnc(-c3ccc(-c4nnc(-c5ccc(N)cc5)o4)cc3)o2)cc1 | 6 | 5 | 6 | 5
17 | O=[N+]([O-])c1ccc(-c2nnc(-c3ccc(-c4nnc(-c5ccc([N+](=O)[O-])cc5)o4)cc3)o2)cc1 | 9 | 8 | 9 | 8
18 | O=C(O)c1cn(C2CC2)c2cc(N3CCNCC3)c(F)cc2c1=O [CIPROFLOXACIN] |  | 21 | 18 | 23
19 | Cc1cc(NS(=O)(=O)c2ccc(N)cc2)no1 [SULFAMETHOXAZOLE] | 12 | 10 | 10 | 11
